Reference: article PMC3068223 (Biochemistry, 2011)

Experiments:
Type in all cases: biochemical
rat MAO B = molecular target: T1, rat MAO B (Rattus norvegicus, UniProt P19643); assay: Inhibition of recombinant rat MAO B in P. pastoris mitochondria; details: intact yeast mitochondria
T1 sequence (P19643 1-520): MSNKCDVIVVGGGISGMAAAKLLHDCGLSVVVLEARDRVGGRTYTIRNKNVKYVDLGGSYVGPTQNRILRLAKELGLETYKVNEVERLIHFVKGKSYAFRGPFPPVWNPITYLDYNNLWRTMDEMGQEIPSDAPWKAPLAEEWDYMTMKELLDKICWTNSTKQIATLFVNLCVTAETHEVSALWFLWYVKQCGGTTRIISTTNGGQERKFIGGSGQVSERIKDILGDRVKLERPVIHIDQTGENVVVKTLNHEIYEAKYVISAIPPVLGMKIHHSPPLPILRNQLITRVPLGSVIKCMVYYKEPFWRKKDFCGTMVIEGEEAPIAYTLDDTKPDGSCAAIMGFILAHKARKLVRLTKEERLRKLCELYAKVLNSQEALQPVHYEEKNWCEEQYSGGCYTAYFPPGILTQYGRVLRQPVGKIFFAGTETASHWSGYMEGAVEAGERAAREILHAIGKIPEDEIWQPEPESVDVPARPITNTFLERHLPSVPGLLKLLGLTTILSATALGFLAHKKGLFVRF

purified rat MAO B = molecular target: T2, purified rat MAO B (Rattus norvegicus, UniProt P19643); assay: Rate of inactivation of purified rat MAO B; details: apparent pseudo-first order, 1 mM inhibitor, room temperature
T2 sequence (P19643 1-520): T1 sequence (P19643 1-520)

MOM-bound rat MAO B [1] = molecular target: T3, MOM-bound rat MAO B (Rattus norvegicus, UniProt P19643); assay: Rate of inactivation of MOM-bound recombinant rat MAO B; details: apparent pseudo-first order, 1 mM inhibitor, room temperature
T3 sequence (P19643 1-520): T1 sequence (P19643 1-520)

MOM-bound rat MAO A [2] = molecular target: T4, MOM-bound rat MAO A (Rattus norvegicus, UniProt P21396); assay: Rate of inactivation of MOM-bound recombinant rat MAO A; details: apparent pseudo-first order, 1 mM inhibitor, room temperature
T4 sequence (P21396 1-526): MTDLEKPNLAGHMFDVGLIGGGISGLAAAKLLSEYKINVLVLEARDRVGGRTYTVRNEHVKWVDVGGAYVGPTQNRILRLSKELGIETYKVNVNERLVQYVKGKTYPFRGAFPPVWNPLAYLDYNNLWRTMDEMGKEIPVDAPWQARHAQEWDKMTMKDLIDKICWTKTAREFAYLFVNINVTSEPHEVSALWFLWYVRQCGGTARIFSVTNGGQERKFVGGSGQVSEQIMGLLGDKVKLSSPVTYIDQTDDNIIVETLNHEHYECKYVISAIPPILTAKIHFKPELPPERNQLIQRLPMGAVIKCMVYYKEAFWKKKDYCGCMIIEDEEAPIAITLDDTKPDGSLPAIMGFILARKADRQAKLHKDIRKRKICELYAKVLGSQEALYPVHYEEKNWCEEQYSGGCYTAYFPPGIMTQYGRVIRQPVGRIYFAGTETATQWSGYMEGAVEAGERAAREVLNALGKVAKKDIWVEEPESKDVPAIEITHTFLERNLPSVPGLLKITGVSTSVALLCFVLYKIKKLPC
Outline: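 Outer-membrane-bound rat MAO A came from Pichia pastoris KM71 mitochondria, isolated by osmotic shock, sonication and sucrose gradient. Membranes were incubated with 1 mM test compound at room temperature, with an uninhibited control. Remaining activity over time was followed spectrophotometrically at 25°C. Apparent pseudo-first-order rate constants were obtained from exponential fits of activity decay.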

rat MAO A = molecular target: T5, rat MAO A (Rattus norvegicus, UniProt P21396); assay: Inhibition of recombinant rat MAO A in P. pastoris mitochondria; details: intact yeast mitochondria
T5 sequence (P21396 1-526): T4 sequence (P21396 1-526)

purified rat MAO A = molecular target: T6, purified rat MAO A (Rattus norvegicus, UniProt P21396); assay: Rate of inactivation of purified rat MAO A; details: apparent pseudo-first order, 1 mM inhibitor, room temperature
T6 sequence (P21396 1-526): T4 sequence (P21396 1-526)
Outline: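 Recombinant rat MAO A was purified from Pichia pastoris KM71, with d-amphetamine removed before kinetics. The enzyme was incubated with 1 mM test compound at room temperature, with an uninhibited control. Activity loss over time was measured spectrophotometrically with kynuramine in 50 mM potassium phosphate, pH 7.5, 0.5% reduced Triton X-100, at 25°C. Pseudo-first-order rate constants came from exponential decay fits.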

MAO A = molecular target: T7, MAO A (Rattus norvegicus, UniProt P21396); assay: Protease treatment of rat liver mitochondria, MAO A activity; details: protease:protein 1:5 (w/w), room temperature
T7 sequence (P21396 1-526): T4 sequence (P21396 1-526)
Outline: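 Rat liver mitochondria were isolated from a perfused Sprague-Dawley rat liver and purified on 30% Percoll. They were incubated at room temperature with trypsin at a 1:5 (w/w) protease:protein ratio. Samples taken over time were quenched with 1 mM PMSF (final). MAO A activity was measured polarographically as O2 uptake with serotonin in 50 mM potassium phosphate, pH 7.5, at 25°C.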

MOM-bound rat MAO A [3] = molecular target: T4, MOM-bound rat MAO A; assay: Protease treatment of yeast recombinant MOM-bound rat MAO A; details: protease:protein 1:5 (w/w), room temperature
Outline: (§1)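 Rat MAO A or MAO B was expressed in Pichia pastoris KM71. Outer membranes were isolated by osmotic shock, mild sonication and a 30–55% sucrose gradient. Membranes were incubated at room temperature with trypsin or β-chymotrypsin at a 1:5 (w/w) protease:protein ratio. Timed samples were quenched with 1 mM PMSF (final). Residual activity was measured spectrophotometrically as product formation at 25°C.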

MOM-bound rat MAO B [4] = molecular target: T3, MOM-bound rat MAO B; assay: Protease treatment of yeast recombinant MOM-bound rat MAO B; details: protease:protein 1:5 (w/w), room temperature
Outline: as §1

Row | Molecule | inhibition of rat MAO B in intact mitochondria (rat MAO B) | k (inactivation) MAO B (Purified) (purified rat MAO B) | k (inactivation) MAO B (MOM) (MOM-bound rat MAO B [1]) | k (inactivation) MAO A (MOM) (MOM-bound rat MAO A [2]) [s⁻¹] | inhibition of rat MAO A in intact mitochondria (rat MAO A) | k (inactivation) MAO A (Purified) (purified rat MAO A) [s⁻¹] | MAO A activity lost (MAO A) [%] | inactivation of yeast recombinant MOM-bound rat MAO A by protease (MOM-bound rat MAO A [3]) | inactivation of yeast recombinant MOM-bound rat MAO B by protease (MOM-bound rat MAO B [4])
1 | C#CCN(C)Cc1ccccc1 [Pargyline, pargyline] | functions as an inhibitor with either enzyme | too fast to measure | too fast to measure | 44.8 ± 6.2 | functions as an inhibitor with either enzyme | 9.4 ± 1.1 | – | – | –
2 | trypsin | – | – | – | – | – | – | > 90 | sensitive to trypsin | no observable inactivation
